Experimental data from ChEMBL document CHEMBL3627695, “1-Benzyl-2-methyl-3-indolylmethylene barbituric acid derivatives: Anti-cancer agents that target nucleophosmin 1 (NPM1)” (Bioorg Med Chem, 2015).

Experiments:
[1] = test system: T47D; assay: Anticancer activity against human T47D cells after 48 hrs by sulforhodamine B assay; format: functional
Procedure, shortened: (§1)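 NCI-60 panel protocol. Compounds were dissolved in DMSO/H2O and tested at five 10-fold concentrations (10⁻⁴ to 10⁻⁸ M) with 48 hr incubation. GI50 is the molar concentration giving a 50% reduction in net cell growth relative to cell numbers on day 0.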

[2] = test system: MDA-MB-468; assay: Anticancer activity against human MDA-MB-468 cells after 48 hrs by sulforhodamine B assay; format: functional; details: MDA-MB-468, 48 h
Procedure, shortened: (§2)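 NCI-60 human tumour cell line panel. Compounds dissolved in DMSO/H2O and tested at five 10-fold dilutions (10⁻⁴ M to 10⁻⁸ M) for 48 hr. GI50 is the molar concentration giving 50% reduction in net cell growth relative to cell numbers on day 0.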

[3] = test system: SR; assay: Anticancer activity against human SR cells after 48 hrs by sulforhodamine B assay; format: functional; procedure, shortened: as §1
[4] = test system: NCI-H460; assay: Anticancer activity against human NCI-H460 cells after 48 hrs by sulforhodamine B assay; format: functional; details: NCI-H460, 48 h; procedure, shortened: as §2
[5] = test system: UO-31; assay: Anticancer activity against human UO31 cells after 48 hrs by sulforhodamine B assay; format: functional; details: UO-31, 48 h; procedure, shortened: as §1
[6] = test system: SK-MEL-5; assay: Anticancer activity against human SK-MEL-5 cells after 48 hrs by sulforhodamine B assay; format: functional; details: SK-MEL-5, 48 h; procedure, shortened: as §2
[7] = test system: BT-549; assay: Anticancer activity against human BT549 cells after 48 hrs by sulforhodamine B assay; format: functional; details: BT-549, 48 h; procedure, shortened: as §2
[8] = test system: HCT-116; assay: Anticancer activity against human HCT116 cells after 48 hrs by sulforhodamine B assay; format: functional; details: HCT-116, 48 h; procedure, shortened: as §2
[9] = test system: CCRF-CEM; assay: Anticancer activity against human CCRF-CEM cells after 48 hrs by sulforhodamine B assay; format: functional; procedure, shortened: as §2
[10] = test system: SF-268; assay: Anticancer activity against human SF268 cells after 48 hrs by sulforhodamine B assay; format: functional; details: SF-268, 48 h; procedure, shortened: as §2
[11] = test system: Malme-3M; assay: Anticancer activity against human MALME-3M cells after 48 hrs by sulforhodamine B assay; format: functional; procedure, shortened: as §2
[12] = test system: SNB-75; assay: Anticancer activity against human SNB75 cells after 48 hrs by sulforhodamine B assay; format: functional; details: SNB-75, 48 h; procedure, shortened: as §2
[13] = test system: 786-0; assay: Anticancer activity against human 786-0 cells after 48 hrs by sulforhodamine B assay; format: functional; details: 786-0, 48 h; procedure, shortened: as §2
[14] = Anticancer activity against human RPMI8226 cells after 48 hrs by sulforhodamine B assay; format: functional; details: RPMI-8226, 48 h; procedure, shortened: as §2
[15] = test system: MDA-MB-231; assay: Anticancer activity against human MDA-MB-231 cells after 48 hrs by sulforhodamine B assay; format: functional; details: MDA-MB-231, 48 h; procedure, shortened: as §2
[16] = test system: MCF7; assay: Anticancer activity against human MCF7 cells after 48 hrs by sulforhodamine B assay; format: functional; details: MCF7, 48 h; procedure, shortened: as §2
[17] = test system: OVCAR-4; assay: Anticancer activity against human OVCAR4 cells after 48 hrs by sulforhodamine B assay; format: functional; details: OVCAR-4, 48 h; procedure, shortened: as §2
[18] = test system: NCI-H322M; assay: Anticancer activity against human NCI-H322M cells after 48 hrs by sulforhodamine B assay; format: functional; procedure, shortened: as §2
[19] = test system: OVCAR-5; assay: Anticancer activity against human OVCAR5 cells after 48 hrs by sulforhodamine B assay; format: functional; details: OVCAR-5, 48 h; procedure, shortened: as §2
[20] = test system: KM12; assay: Anticancer activity against human KM12 cells after 48 hrs by sulforhodamine B assay; format: functional; details: KM12, 48 h; procedure, shortened: as §2
[21] = test system: A549; assay: Anticancer activity against human A549/ATCC cells after 48 hrs by sulforhodamine B assay; format: functional; details: A549, 48 h; procedure, shortened: as §2
[22] = test system: SNB-19; assay: Anticancer activity against human SNB19 cells after 48 hrs by sulforhodamine B assay; format: functional; details: SNB-19, 48 h; procedure, shortened: as §2
[23] = test system: ACHN; assay: Anticancer activity against human ACHN cells after 48 hrs by sulforhodamine B assay; format: functional; procedure, shortened: as §2
[24] = test system: U-251; assay: Anticancer activity against human U251 cells after 48 hrs by sulforhodamine B assay; format: functional; details: U-251, 48 h; procedure, shortened: as §1
[25] = Anticancer activity against human COLO205 cells after 48 hrs by sulforhodamine B assay; format: functional; details: COLO 205, 48 h; procedure, shortened: as §2
[26] = test system: HL-60(TB); assay: Anticancer activity against human HL-60(TB) cells after 48 hrs by sulforhodamine B assay; format: functional; details: HL-60, 48 h; procedure, shortened: as §2
[27] = Anticancer activity against human HOP92 cells after 48 hrs by sulforhodamine B assay; format: functional; details: HOP-92, 48 h; procedure, shortened: as §2
[28] = test system: HCT-15; assay: Anticancer activity against human HCT15 cells after 48 hrs by sulforhodamine B assay; format: functional; details: HCT-15, 48 h; procedure, shortened: as §2
[29] = Anticancer activity against human RXF393 cells after 48 hrs by sulforhodamine B assay; format: functional; details: RXF 393, 48 h; procedure, shortened: as §2
[30] = test system: UACC-257; assay: Anticancer activity against human UACC257 cells after 48 hrs by sulforhodamine B assay; format: functional; details: UACC-257, 48 h; procedure, shortened: as §1
[31] = Anticancer activity against human HCC2998 cells after 48 hrs by sulforhodamine B assay; format: functional; details: HCC 2998, 48 h; procedure, shortened: as §2
[32] = test system: DU-145; assay: Anticancer activity against human DU145 cells after 48 hrs by sulforhodamine B assay; format: functional; details: DU-145, 48 h; procedure, shortened: as §2
[33] = test system: SK-MEL-2; assay: Anticancer activity against human SK-MEL-2 cells after 48 hrs by sulforhodamine B assay; format: functional; details: SK-MEL-2, 48 h; procedure, shortened: as §2
[34] = test system: TK-10; assay: Anticancer activity against human TK10 cells after 48 hrs by sulforhodamine B assay; format: functional; details: TK-10, 48 h; procedure, shortened: as §1
[35] = test system: A498; assay: Anticancer activity against human A498 cells after 48 hrs by sulforhodamine B assay; format: functional; details: A498, 48 h; procedure, shortened: as §2
[36] = test system: NCI-H522; assay: Anticancer activity against human NCI-H522 cells after 48 hrs by sulforhodamine B assay; format: functional; details: NCI-H522, 48 h; procedure, shortened: as §2
[37] = Anticancer activity against human Hs 578T cells after 48 hrs by sulforhodamine B assay; format: functional; procedure, shortened: as §2
[38] = test system: CAKI-1; assay: Anticancer activity against human Caki1 cells after 48 hrs by sulforhodamine B assay; format: functional; details: CAKI-1, 48 h; procedure, shortened: as §2
[39] = test system: M14; assay: Anticancer activity against human M14 cells after 48 hrs by sulforhodamine B assay; format: functional; details: M14, 48 h; procedure, shortened: as §2
[40] = test system: SN12C; assay: Anticancer activity against human SN12C cells after 48 hrs by sulforhodamine B assay; format: functional; procedure, shortened: as §2
[41] = test system: K562; assay: Anticancer activity against human K562 cells after 48 hrs by sulforhodamine B assay; format: functional; details: K562, 48 h; procedure, shortened: as §2
[42] = Anticancer activity against human NCI-ADR-RES cells after 48 hrs by sulforhodamine B assay; format: functional; procedure, shortened: as §2
[43] = Anticancer activity against human MOLT4 cells after 48 hrs by sulforhodamine B assay; format: functional; details: MOLT-4, 48 h; procedure, shortened: as §2
[44] = Anticancer activity against human OCI-AML3 cells expressing mutant NPM1 assessed as apoptosis for 48 hrs by annexin-V and TO-PRO3 staining based flow cytometry; format: functional, cell-based; details: OCI-AML-3, 48 h
Procedure, shortened: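 OCI-AML3 cells (NPM1c+) in logarithmic growth, passaged 2–3 times weekly. Cells were exposed to the indicated compound concentrations for 48 hr, then stained with annexin V and TO-PRO 3. Percent apoptotic cells was read by flow cytometry. AP50 is the concentration at which 50% of cells undergo apoptosis.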

[45] = test system: HT-29; assay: Anticancer activity against human HT-29 cells after 48 hrs by sulforhodamine B assay; format: functional; details: HT-29, 48 h; procedure, shortened: as §2
[46] = test system: IGROV-1; assay: Anticancer activity against human IGROV1 cells after 48 hrs by sulforhodamine B assay; format: functional; details: IGROV-1, 48 h; procedure, shortened: as §2
[47] = test system: OVCAR-3; assay: Anticancer activity against human OVCAR3 cells after 48 hrs by sulforhodamine B assay; format: functional; details: OVCAR-3, 48 h; procedure, shortened: as §2
[48] = test system: HOP-62; assay: Anticancer activity against human HOP62 cells after 48 hrs by sulforhodamine B assay; format: functional; details: HOP-62, 48 h; procedure, shortened: as §2
[49] = test system: SW-620; assay: Anticancer activity against human SW620 cells after 48 hrs by sulforhodamine B assay; format: functional; details: SW-620, 48 h; procedure, shortened: as §1
[50] = test system: NCI-H226; assay: Anticancer activity against human NCI-H226 cells after 48 hrs by sulforhodamine B assay; format: functional; details: NCI-H226, 48 h; procedure, shortened: as §2
[51] = test system: SK-MEL-28; assay: Anticancer activity against human SK-MEL-28 cells after 48 hrs by sulforhodamine B assay; format: functional; details: SK-MEL-28, 48 h; procedure, shortened: as §2
[52] = test system: MDA-MB-435; assay: Anticancer activity against human MDA-MB-435 cells after 48 hrs by sulforhodamine B assay; format: functional; details: MDA-MB-435, 48 h; procedure, shortened: as §2
[53] = test system: OVCAR-8; assay: Anticancer activity against human OVCAR8 cells after 48 hrs by sulforhodamine B assay; format: functional; details: OVCAR-8, 48 h; procedure, shortened: as §2
[54] = Anticancer activity against human LOXIMVI cells after 48 hrs by sulforhodamine B assay; format: functional; details: LOX IMVI; procedure, shortened: as §2
[55] = Anticancer activity against human SF295 cells after 48 hrs by sulforhodamine B assay; format: functional; details: SF-295, 48 h; procedure, shortened: as §2
[56] = Anticancer activity against human SF539 cells after 48 hrs by sulforhodamine B assay; format: functional; details: SF-539, 48 h; procedure, shortened: as §2
[57] = test system: SK-OV-3; assay: Anticancer activity against human SKOV3 cells after 48 hrs by sulforhodamine B assay; format: functional; details: SK-OV-3, 48 h; procedure, shortened: as §2

## Cc1c(C=C2C(=O)NC(=S)NC2=O)c2ccccc2n1Cc1ccc(C#N)cc1
[1]
  GI50: 2540 nM
[2]
  GI50: 380 nM
[3]
  GI50: 560 nM
[4]
  GI50: 2010 nM
[5]
  GI50: 1460 nM
[6]
  GI50: 1840 nM
[7]
  GI50: 1870 nM
[8]
  GI50: 1290 nM
[9]
  GI50: 840 nM
[10]
  GI50: 1600 nM
[11]
  GI50: 2500 nM
[12]
  GI50: 2040 nM
[13]
  GI50: 1760 nM
[14]
  GI50: 570 nM
[15]
  GI50: 1640 nM
[16]
  GI50: 1280 nM
[17]
  GI50: 1590 nM
[18]
  GI50: 1930 nM
[19]
  GI50: 1840 nM
[20]
  GI50: 1740 nM
[21]
  GI50: 2480 nM
[22]
  GI50: 1770 nM
[23]
  GI50: 1700 nM
[24]
  GI50: 1610 nM
[25]
  GI50: 1730 nM
[26]
  GI50: 1080 nM
[27]
  GI50: 1280 nM
[28]
  GI50: 1740 nM
[29]
  GI50: 1530 nM
[30]
  GI50: 1670 nM
[31]
  GI50: 1790 nM
[32]
  GI50: 1710 nM
[33]
  GI50: 2170 nM
[34]
  GI50: 1370 nM
[35]
  GI50: 220 nM
[36]
  GI50: 1750 nM
[37]
  GI50: 1220 nM
[38]
  GI50: 2210 nM
[39]
  GI50: 1610 nM
[40]
  GI50: 1400 nM
[41]
  GI50: 1770 nM
[42]
  GI50: 3830 nM
[43]
  GI50: 1820 nM
[44]
  AC50: 2720 nM
[45]
  GI50: 1760 nM
[46]
  GI50: 1610 nM
[47]
  GI50: 1580 nM
[48]
  GI50: 1960 nM
[49]
  GI50: 1360 nM
[50]
  GI50: 1790 nM
[51]
  GI50: 2080 nM
[52]
  GI50: 1490 nM
[53]
  GI50: 1320 nM
[54]
  GI50: 900 nM
[55]
  GI50: 1880 nM
[56]
  GI50: 1290 nM
[57]
  GI50: 2980 nM
